Measured values from ChEMBL document CHEMBL5724801, “EUbOPEN Chemogenomics Library - Multiplex” (2024).
“And” between values parts separate entries of the source, which are not always exact repeats. Identical values can stand only once.

Test system: Fibroblast
Assay: Multiplex assay against human fibroblast
Format: toxicity, cell-based
How it was run: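 Per cents of healthy-nucleus cells form the tubulin, mitochondrial-mass and membrane-permeability phenotype values. Live cells were stained at seeding with Hoechst33342, BioTracker Green Microtubule Cytoskeleton Dye, MitoTracker Red and Annexin V Alexa Fluor 680. After compound addition they were imaged on a CQ1 microscope at 37°C and 5% CO2, and CellPathfinder machine-learning gating split them into Hoechst high-intensity objects or normal cells, normal cells into healthy, pyknosed or fragmented nuclei, and pyknosed cells into mitotic or apoptotic.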

[1] = 12 h, 1 µM, compound concentration 1 uM
[2] = 12 h, 10 µM, compound concentration 10 uM
[3] = 24 h, 1 µM, compound concentration 1 uM
[4] = 24 h, 10 µM, compound concentration 10 uM
[5] = 48 h, 1 µM, compound concentration 1 uM
[6] = 48 h, 10 µM, compound concentration 10 uM

SMILES: N[C@@]1(C(=O)O)CO[C@H]2[C@H](C(=O)O)[C@H]21 [LY-379268]
- Population Apoptotic (%) [1]: 22% and 44%
- Population Fragmented Nuclei (%) [1]: 17% and 33%
- Population Healthy Nuclei (%) [1]: 70% and 43%
- Population Hoechst High Intensity Objects (%) [1]: 1% and 10%
- Population Membrane Permeable-Phenotype (%) [1]: 0% and 5%
- Population Mitochondria Different-Phenotype (%) [1]: 2% and 1%
- Population Mitotic Cells (%) [1]: 77% and 55%
- Population Normal (%) [1]: 98% and 89%
- Population Pyknosed Nuclei (%) [1]: 11% and 22%
- Population Tubulin-Different-Phenotype (%) [1]: 25% and 45%
- Total Cell Count [1]: 156 and 145
- Population Apoptotic (%) [2]: 29% and 21%
- Population Fragmented Nuclei (%) [2]: 15%
- Population Healthy Nuclei (%) [2]: 69% and 51%
- Population Hoechst High Intensity Objects (%) [2]: 3%
- Population Membrane Permeable-Phenotype (%) [2]: 0% and 4%
- Population Mitochondria Different-Phenotype (%) [2]: 3% and 1%
- Population Mitotic Cells (%) [2]: 70% and 78%
- Population Normal (%) [2]: 96%
- Population Pyknosed Nuclei (%) [2]: 14% and 33%
- Population Tubulin-Different-Phenotype (%) [2]: 19% and 47%
- Total Cell Count [2]: 187 and 128
- Population Apoptotic (%) [3]: 36% and 47%
- Population Fragmented Nuclei (%) [3]: 16% and 40%
- Population Healthy Nuclei (%) [3]: 70% and 41%
- Population Hoechst High Intensity Objects (%) [3]: 0% and 10%
- Population Membrane Permeable-Phenotype (%) [3]: 0% and 4%
- Population Mitochondria Different-Phenotype (%) [3]: 5% and 10%
- Population Mitotic Cells (%) [3]: 63% and 52%
- Population Normal (%) [3]: 99% and 89%
- Population Pyknosed Nuclei (%) [3]: 12% and 18%
- Population Tubulin-Different-Phenotype (%) [3]: 23% and 60%
- Total Cell Count [3]: 152 and 125
- Population Apoptotic (%) [4]: 66% and 22%
- Population Fragmented Nuclei (%) [4]: 14% and 17%
- Population Healthy Nuclei (%) [4]: 75% and 53%
- Population Hoechst High Intensity Objects (%) [4]: 5% and 6%
- Population Membrane Permeable-Phenotype (%) [4]: 0% and 2%
- Population Mitochondria Different-Phenotype (%) [4]: 3% and 0%
- Population Mitotic Cells (%) [4]: 33% and 77%
- Population Normal (%) [4]: 94% and 93%
- Population Pyknosed Nuclei (%) [4]: 10% and 28%
- Population Tubulin-Different-Phenotype (%) [4]: 19% and 44%
- Total Cell Count [4]: 189 and 133
- Population Apoptotic (%) [5]: 76% and 50%
- Population Fragmented Nuclei (%) [5]: 22% and 33%
- Population Healthy Nuclei (%) [5]: 68% and 55%
- Population Hoechst High Intensity Objects (%) [5]: 3% and 11%
- Population Membrane Permeable-Phenotype (%) [5]: 0% and 4%
- Population Mitochondria Different-Phenotype (%) [5]: 5% and 7%
- Population Mitotic Cells (%) [5]: 23% and 50%
- Population Normal (%) [5]: 96% and 88%
- Population Pyknosed Nuclei (%) [5]: 8% and 11%
- Population Tubulin-Different-Phenotype (%) [5]: 26% and 59%
- Total Cell Count [5]: 156 and 136
- Population Apoptotic (%) [6]: 62% and 42%
- Population Fragmented Nuclei (%) [6]: 14% and 27%
- Population Healthy Nuclei (%) [6]: 72% and 56%
- Population Hoechst High Intensity Objects (%) [6]: 1% and 7%
- Population Membrane Permeable-Phenotype (%) [6]: 0% and 10%
- Population Mitochondria Different-Phenotype (%) [6]: 0% and 5%
- Population Mitotic Cells (%) [6]: 37% and 57%
- Population Normal (%) [6]: 98% and 92%
- Population Pyknosed Nuclei (%) [6]: 13% and 16%
- Population Tubulin-Different-Phenotype (%) [6]: 19% and 47%
- Total Cell Count [6]: 179 and 140

SMILES: Cl.Clc1ccc2nsnc2c1NC1=NCCN1 [TIZANIDINE HYDROCHLORIDE]
- Population Apoptotic (%) [1]: 38% and 33%
- Population Fragmented Nuclei (%) [1]: 10% and 24%
- Population Healthy Nuclei (%) [1]: 72% and 49%
- Population Hoechst High Intensity Objects (%) [1]: 3% and 4%
- Population Membrane Permeable-Phenotype (%) [1]: 0% and 5%
- Population Mitochondria Different-Phenotype (%) [1]: 4% and 5%
- Population Mitotic Cells (%) [1]: 61% and 66%
- Population Normal (%) [1]: 96% and 95%
- Population Pyknosed Nuclei (%) [1]: 17% and 25%
- Population Tubulin-Different-Phenotype (%) [1]: 21% and 50%
- Total Cell Count [1]: 155 and 182
- Population Apoptotic (%) [2]: 36% and 21%
- Population Fragmented Nuclei (%) [2]: 18% and 24%
- Population Healthy Nuclei (%) [2]: 60% and 45%
- Population Hoechst High Intensity Objects (%) [2]: 4%
- Population Membrane Permeable-Phenotype (%) [2]: 0% and 7%
- Population Mitochondria Different-Phenotype (%) [2]: 8% and 7%
- Population Mitotic Cells (%) [2]: 64% and 78%
- Population Normal (%) [2]: 95%
- Population Pyknosed Nuclei (%) [2]: 20% and 29%
- Population Tubulin-Different-Phenotype (%) [2]: 29% and 33%
- Total Cell Count [2]: 129 and 143
- Population Apoptotic (%) [3]: 52% and 42%
- Population Healthy Nuclei (%) [3]: 76% and 49%
- Population Hoechst High Intensity Objects (%) [3]: 2% and 4%
- Population Membrane Permeable-Phenotype (%) [3]: 0% and 9%
- Population Mitochondria Different-Phenotype (%) [3]: 0% and 4%
- Population Mitotic Cells (%) [3]: 47% and 57%
- Population Normal (%) [3]: 97% and 95%
- Population Pyknosed Nuclei (%) [3]: 16% and 24%
- Total Cell Count [3]: 146 and 182
- Population Apoptotic (%) [4]: 45% and 47%
- Population Fragmented Nuclei (%) [4]: 19%
- Population Healthy Nuclei (%) [4]: 60% and 48%
- Population Hoechst High Intensity Objects (%) [4]: 1% and 2%
- Population Membrane Permeable-Phenotype (%) [4]: 0% and 9%
- Population Mitochondria Different-Phenotype (%) [4]: 5% and 6%
- Population Mitotic Cells (%) [4]: 54% and 52%
- Population Normal (%) [4]: 98% and 97%
- Population Pyknosed Nuclei (%) [4]: 20% and 32%
- Population Tubulin-Different-Phenotype (%) [4]: 20% and 34%
- Total Cell Count [4]: 122 and 135
- Population Apoptotic (%) [5]: 47% and 55%
- Population Fragmented Nuclei (%) [5]: 17% and 29%
- Population Healthy Nuclei (%) [5]: 71% and 47%
- Population Hoechst High Intensity Objects (%) [5]: 2% and 6%
- Population Membrane Permeable-Phenotype (%) [5]: 2% and 6%
- Population Mitochondria Different-Phenotype (%) [5]: 1% and 8%
- Population Mitotic Cells (%) [5]: 52% and 44%
- Population Normal (%) [5]: 97% and 93%
- Population Pyknosed Nuclei (%) [5]: 10% and 23%
- Population Tubulin-Different-Phenotype (%) [5]: 19% and 56%
- Total Cell Count [5]: 167 and 166
- Population Apoptotic (%) [6]: 69% and 63%
- Population Fragmented Nuclei (%) [6]: 26% and 35%
- Population Healthy Nuclei (%) [6]: 56% and 42%
- Population Hoechst High Intensity Objects (%) [6]: 2%
- Population Membrane Permeable-Phenotype (%) [6]: 0% and 6%
- Population Mitochondria Different-Phenotype (%) [6]: 5% and 11%
- Population Mitotic Cells (%) [6]: 30% and 36%
- Population Normal (%) [6]: 97%
- Population Pyknosed Nuclei (%) [6]: 17% and 21%
- Population Tubulin-Different-Phenotype (%) [6]: 26% and 44%
- Total Cell Count [6]: 133 and 141

SMILES: Cc1ccc(F)cc1C(=O)Nc1ccc(C(=O)N2Cc3cccn3Cc3ccccc32)c(Cl)c1 [LIXIVAPTAN]
- Population Apoptotic (%) [1]: 40% and 50%
- Population Fragmented Nuclei (%) [1]: 11% and 30%
- Population Healthy Nuclei (%) [1]: 73% and 47%
- Population Hoechst High Intensity Objects (%) [1]: 5% and 3%
- Population Membrane Permeable-Phenotype (%) [1]: 0% and 1%
- Population Mitochondria Different-Phenotype (%) [1]: 3% and 9%
- Population Mitotic Cells (%) [1]: 59% and 50%
- Population Normal (%) [1]: 94% and 96%
- Population Pyknosed Nuclei (%) [1]: 15% and 21%
- Population Tubulin-Different-Phenotype (%) [1]: 28% and 38%
- Total Cell Count [1]: 186 and 117
- Population Apoptotic (%) [2]: 34% and 31%
- Population Fragmented Nuclei (%) [2]: 18% and 27%
- Population Healthy Nuclei (%) [2]: 58% and 46%
- Population Hoechst High Intensity Objects (%) [2]: 0% and 5%
- Population Membrane Permeable-Phenotype (%) [2]: 2% and 6%
- Population Mitochondria Different-Phenotype (%) [2]: 5% and 10%
- Population Mitotic Cells (%) [2]: 65% and 68%
- Population Normal (%) [2]: 99% and 94%
- Population Pyknosed Nuclei (%) [2]: 23% and 25%
- Population Tubulin-Different-Phenotype (%) [2]: 62% and 72%
- Total Cell Count [2]: 137 and 179
- Population Apoptotic (%) [3]: 50% and 32%
- Population Fragmented Nuclei (%) [3]: 12% and 33%
- Population Healthy Nuclei (%) [3]: 73% and 43%
- Population Hoechst High Intensity Objects (%) [3]: 1% and 3%
- Population Membrane Permeable-Phenotype (%) [3]: 1% and 5%
- Population Mitochondria Different-Phenotype (%) [3]: 0% and 5%
- Population Mitotic Cells (%) [3]: 50% and 67%
- Population Normal (%) [3]: 98% and 96%
- Population Pyknosed Nuclei (%) [3]: 14% and 23%
- Population Tubulin-Different-Phenotype (%) [3]: 33% and 52%
- Total Cell Count [3]: 172 and 126
- Population Apoptotic (%) [4]: 25% and 51%
- Population Fragmented Nuclei (%) [4]: 19% and 26%
- Population Healthy Nuclei (%) [4]: 63% and 51%
- Population Hoechst High Intensity Objects (%) [4]: 0% and 5%
- Population Membrane Permeable-Phenotype (%) [4]: 2% and 11%
- Population Mitochondria Different-Phenotype (%) [4]: 8% and 12%
- Population Mitotic Cells (%) [4]: 75% and 48%
- Population Normal (%) [4]: 99% and 94%
- Population Pyknosed Nuclei (%) [4]: 17% and 22%
- Population Tubulin-Different-Phenotype (%) [4]: 63% and 82%
- Total Cell Count [4]: 142 and 174
- Population Apoptotic (%) [5]: 63% and 50%
- Population Fragmented Nuclei (%) [5]: 18% and 37%
- Population Healthy Nuclei (%) [5]: 68% and 40%
- Population Hoechst High Intensity Objects (%) [5]: 8% and 0%
- Population Membrane Permeable-Phenotype (%) [5]: 0% and 4%
- Population Mitochondria Different-Phenotype (%) [5]: 3% and 11%
- Population Mitotic Cells (%) [5]: 36% and 50%
- Population Normal (%) [5]: 91% and 99%
- Population Pyknosed Nuclei (%) [5]: 13% and 21%
- Population Tubulin-Different-Phenotype (%) [5]: 28% and 53%
- Total Cell Count [5]: 181 and 111
- Population Apoptotic (%) [6]: 70% and 73%
- Population Fragmented Nuclei (%) [6]: 25% and 36%
- Population Healthy Nuclei (%) [6]: 62% and 51%
- Population Hoechst High Intensity Objects (%) [6]: 2% and 5%
- Population Membrane Permeable-Phenotype (%) [6]: 0% and 6%
- Population Mitochondria Different-Phenotype (%) [6]: 13%
- Population Mitotic Cells (%) [6]: 29% and 26%
- Population Normal (%) [6]: 97% and 94%
- Population Pyknosed Nuclei (%) [6]: 11%
- Population Tubulin-Different-Phenotype (%) [6]: 69% and 78%
- Total Cell Count [6]: 149 and 170
